High-throughput results as filed in PubChem.
M1 agonist – M1 muscarinic receptor agonism. CHO-M1 cells, Fluo-4 calcium fluorescence, agonist mode; stronger effect = higher value. B-score at 10 µM. 64,000 compounds, 3% hits;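 active = fluorescence rise, raw or as B-score row- and column-corrected plate score, outside the 99.7% band of its plate's samples, either direction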
SF1 activator – activates the human nuclear receptor SF-1. Q13285. CHO-K1 Gal4-SF-1 LBD luciferase reporter; % increase over DMSO SF-1-specific signal. activation, % at 10 µM. 65,000 compounds, 1.9% hits;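 active = activation above the mean activation of all tested compounds plus 3 SD, cut at about 50% in these data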
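Assay system – CHO-K1 cells with Gal4–hSF-1 LBD chimera plus Gal4-driven luciferase · Quantity – 4,000 cells per well · Times – compound added 1 h post-seeding, 20 h exposure at 37 °C, 5% CO2 · Measured by – luciferase light emission · Benchmarks – DMSO and mock-transfected background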
M1 antagonist – antagonists of rat M1 muscarinic receptor; P08482; CHO-M1 cells, Fluo-4 calcium, ACh EC80 antagonist mode; stronger effect = lower value; B-score at 10 µM; 64,000 compounds, 3.4% hits; AID 628;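 active = calcium fluorescence response, raw or row-and-column corrected B-score, differing from the plate sample mean either way at a set confidence level, mostly lower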
S1P1 ag pot – S1P1 (human) agonism or agonism potentiation; S1P1 CRE-bla cells, forskolin, beta-lactamase FRET, potentiator mode; S1P1 agonist co-added at EC20, 2 nM; 100% = saturating reference agonist, 0% = basal; activation, % at 9.5 µM; 56,000 compounds, 0.57% hits; AID 449;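 active = activation above a cutoff set at the mean activation of all tested compounds plus 3 SD, cut at about 54% in these data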;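 also: forskolin at 4 µM as EC80 and the EC20 agonist is SEW2871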
RORa activator – activators of human nuclear receptor RORA; 65,000 compounds, 1.5% hits; CHO-K1 Gal4-RORA LBD luciferase reporter, luminescence; percent increase over mock-subtracted basal signal; P35398; AID 560; activation, % at 10 µM;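 active = activation above the mean of all tested compounds plus 3 SD, cut at about 49% in these data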
S1P3 ag – agonists of human S1P3 receptor | activation, % at 4.5 µM | S1P3 NFAT-BLA reporter cells, agonism, FRET ratio; relative to 1 µM S1P, basal subtracted | 60,000 compounds, 0.1% hits | Q99500;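 active = activation above the screen-wide mean plus 3 SD, cut at about 4.5% in these data, passing the limit was not always enough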
Target sequence (Q99500 whole entry, looked up): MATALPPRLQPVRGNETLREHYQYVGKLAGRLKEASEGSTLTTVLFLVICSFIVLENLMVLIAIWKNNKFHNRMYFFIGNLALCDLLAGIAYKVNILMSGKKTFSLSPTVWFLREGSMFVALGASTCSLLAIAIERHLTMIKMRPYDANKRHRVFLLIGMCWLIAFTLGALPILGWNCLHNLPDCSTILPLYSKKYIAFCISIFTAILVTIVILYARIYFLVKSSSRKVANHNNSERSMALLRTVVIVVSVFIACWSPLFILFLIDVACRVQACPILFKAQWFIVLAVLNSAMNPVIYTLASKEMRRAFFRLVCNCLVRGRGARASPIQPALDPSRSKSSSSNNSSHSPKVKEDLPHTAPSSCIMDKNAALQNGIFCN
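Benchmarks: high control 1 µM S1P / System: stable CHO line with human S1P3, Gα16, NFAT-BLA reporter / Dosing: single compound concentration, 4.5 µM final / Timing: 4 h compound at 37 °C, 2 h substrate at RT / Measured by: FRET β-lactamase substrate fluorescence, excitation 405 nm, 460/535 nm emission ratio, background-subtracted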
Each line names hits and unclear results; the compound was inactive in the other large screens. Rows were chosen to be rich in hits. Some 8.8% of all compounds tested hit in one or more screens of this group.

Nc1nc(-c2ccc3c(c2)OCCO3)cs1	SF1 activator 64, RORa activator 50
Cc1occc1C(=O)Nc1ccc2c(c1)CCC2	SF1 activator 75, RORa activator 55
CCC(=O)Nc1cc(NC(=O)CSc2ncc(-c3ccc(F)cc3)n2Cc2ccco2)ccc1C	SF1 activator 69, RORa activator 55
COCCNC(=O)C(c1ccccc1C)N(CCOC)C(=O)Cn1nnc2ccccc21 (stereo not given)	none
Cc1c(NC(=O)C(C)N2CC(C)OC(C)C2)c(=O)n(-c2ccccc2)n1C (stereo not given)	M1 antagonist 1.8
O=S(=O)(NCCc1ccncc1)c1ccc(S(=O)(=O)N2CCCCCC2)cc1	none
CCOC(=O)c1cc2c(=O)n3cccc(C)c3nc2n(C)c1=N	none
CCCC(C)C1C(C#N)=C(N)Oc2cc(C)oc(=O)c21 (stereo not given)	none
Cc1ccc(-c2nnn(CCC(=O)NC3CCCC3)n2)cc1	none
Cc1sc2ncnc(N[C@@H](CCC(=O)O)C(=O)O)c2c1C	none
CC(=O)Nc1ccccc1OCC(=O)c1ccc2c(c1)OCO2	RORa activator 65 (no result: S1P1 ag pot, S1P3 ag)
Cc1cccc2cc(CN(Cc3nnnn3Cc3ccco3)C3CCCC3)c3nnnn3c12	M1 antagonist 2.4
Nc1nc(-c2ccc3c(c2)CCCC3)cs1	RORa activator 76 (no result: S1P1 ag pot, S1P3 ag)
COc1ccccc1C(=O)Nc1ccc2oc(-c3ccc(F)cc3)nc2c1	RORa activator 65 (no result: S1P1 ag pot)
O=C(Nc1ccc2nn(-c3ccccc3)nc2c1)c1cccnc1	SF1 activator 61
O=C(O)c1c2c(nc3ccc(S(=O)(=O)N4CCC(C(=O)NC5CCCC5)CC4)cc13)CCCCC2	M1 agonist -2.3
CCOC(=O)CCSCC(=O)Nc1cc(C)on1	none
O=C(Nc1ccc(S(=O)(=O)N2CCOCC2)cc1)C1CCCCC1	none (no result: S1P1 ag pot, S1P3 ag)
CCc1ccc(NC(=O)c2noc3c2CCCCC3)cc1	SF1 activator 67, RORa activator 67
O=C(Cc1cscn1)c1ccc(O)cc1O	none
O=C(Cn1cnc2c(cnn2-c2ccc(Cl)cc2)c1=O)NCC1CCCO1 (stereo not given)	none
O=C1CC(N2CCN(Cc3ccc4c(c3)OCO4)CC2)C(=O)N1Cc1ccc(N2CCCC2=O)cc1 (stereo not given)	none (no result: S1P1 ag pot, S1P3 ag)
Cc1csc(NC(=O)Nc2cccc(Cl)c2)n1	SF1 activator 63, RORa activator 70
CCCCOC(=O)c1ccc(NC(=O)C(CCS(C)(=O)=O)NC(C)=O)cc1 (stereo not given)	none
CCc1cccc(NC(=O)Nc2cccs2)c1	RORa activator 63
Cc1ccc(NC(=O)C2C3CC4OC(=O)C2C4C3)cc1Cl (stereo not given)	none
COc1ccc(OC)c(NS(=O)(=O)Cc2ccccc2)c1	none
CCN(CC)c1ccc(NC(=O)COc2ccc(C)cc2)cc1	none
Cc1cccc(NC(=O)c2cnc3scc(C)n3c2=O)c1	RORa activator 50
CCOC(=O)c1ccc(NC(=O)c2nn(CC)cc2Br)cc1	none
COCCn1c(C(C)C)nc2oc3ccccc3c(=O)c2c1=O	none
COc1ccc(-n2cnc3cc(NCc4cccs4)ccc32)cc1	none
O=C(CCS(=O)(=O)c1cccc2nsnc12)N1CCN(C(=O)c2ccco2)CC1	none (no result: S1P1 ag pot, S1P3 ag)
Cc1ccc(OCc2nc(-c3ccccc3)no2)c(C)c1	SF1 activator 59, S1P1 ag pot 78
CN(C)/C=N/c1cnc(C(=O)c2ccc(Cl)cc2)n1C	RORa activator 76
COc1cccc(-c2nnc(Nc3nc4c(F)cccc4s3)o2)c1	SF1 activator 51
CS(=O)(=O)N(CC(=O)N1CCCC1)c1cccc(Cl)c1	none (no result: M1 agonist, M1 antagonist)
CC(C)c1ccc(NC(=O)c2cccnc2)cc1	RORa activator 69
O=C(Nc1ccc(Cl)cc1)N1CC=CCC1	RORa activator 52
COc1ccc(-c2nnc(N)s2)cc1	RORa activator 50
CCOc1ccccc1OCCCCCc1c(C)n[nH]c1C	S1P1 ag pot 89
CCOC(=O)Cn1c(=N)n(Cc2ccccc2F)c2ccccc21	none
Cc1cccn2c(=O)c3cc(C#N)c(=NC(=O)c4ccccc4)n(Cc4ccco4)c3nc12	M1 agonist 19 (no result: S1P1 ag pot, S1P3 ag)
S=C(c1ccc(-c2cc(Cl)ccc2Cl)o1)N1CCOCC1	none
CC1(C)CNC(=O)c2sc(N3CCCCC3)nc2C1	RORa activator 51
CCCCCn1c(=NC(C)=O)c(C#N)cc2c(=O)n3cccc(C)c3nc21	M1 agonist 5.3
CCOC(=O)N1CCN(C(=O)CSCc2nc(-c3ccccc3C)oc2C)CC1	none
CC(C)OC(=O)c1ccc(NC(=O)C2C3CC4OC(=O)C2C4C3)cc1 (stereo not given)	SF1 activator 56
COc1ccccc1NC(=O)N(C1CCCC1)C1CCN(C(C)=O)CC1	none
CC1(C)CC(=O)C(C=Nc2ccccc2)=C(O)C1	SF1 activator 64
C/C(=C\C(=O)c1ccc(C)o1)Nc1ccc(C(=O)O)cc1C	M1 antagonist 3
Cc1occc1C(=O)Nc1ccc2c(c1)OCCO2	none
CC1CCCC(C)N1C(=O)c1cc(-c2cccs2)on1 (stereo not given)	RORa activator 61
Cc1ccc(NC(=O)CC2SC3=NCCCN3C2=O)c(C)c1 (stereo not given)	none
Cc1c(C(=O)OCC(C)C)[nH]c2c1C(=O)CC(c1ccco1)C2 (stereo not given)	none
O=C(NC1CCCCC1)c1cc(-c2ccco2)on1	SF1 activator 58
O=C(c1cccc2ccccc12)N1CCN(CC2CC=CCC2)CC1 (stereo not given)	none
CCCOc1ccc(/C=c2\sc3nc(-c4ccco4)nn3c2=O)cc1OCC	M1 agonist 25
CCn1c(Cn2nnc(-c3ccccc3)n2)nnc1SCC(=O)Nc1ccc(C(C)=O)cc1	RORa activator 60 (no result: M1 agonist, M1 antagonist)
Cn1ccnc1SCC(=O)N(C1CCCCC1)C1CCCCC1	none
O=C(c1cc2ccccc2oc1=O)N1CCN(Cc2ccc3c(c2)OCO3)CC1	none
Nc1cc(Cl)ccc1N1CCOCC1	none
CCCC(=O)Nc1cc(=O)n(C)c(=O)n1C	none
CN1CCN(c2ccc(NC(=O)c3ccc4c(c3)OCO4)cc2)CC1	SF1 activator 61
Cc1cc(=O)oc(C)c1C(=O)NCCCN1CCN(c2ccc(F)cc2)CC1	none (no result: S1P1 ag pot, S1P3 ag)
COc1ccc(C2=NO[C@@H]3C(=O)N(c4cccc(C)c4C)C(=O)[C@H]23)cc1OC	M1 antagonist 0.91
Cc1cccc(OCCCCc2c(C)n[nH]c2C)c1C	S1P1 ag pot 112
CC1CCc2cc(F)ccc2N1C(=O)c1ccc2c(c1)OCO2 (stereo not given)	none
Cc1nnc(NC(=O)Nc2cccc(Cl)c2)s1	none
